Experimental data from PMC12753540 (Investigational New Drugs, 2025).
Values joined by “and” are separate entries in the source; they are usually repeats but may differ in a detail not shown here. Equal entries are not always repeated. Marks after values point to notes of the source that are not given here.

Legend:
[1] = Phase 1 study: safety and tolerability; assay type: in vivo, human (Japanese patients with advanced solid tumors)
Procedure, shortened: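 Oral dosing was 240 mg BID on Days 1–7 (Cohort 1) or 160 mg BID on Days 1–14 (Cohort 2) of 28-day cycles, after a single dose on C0D1, using a rolling-6 escalation design. DLTs were assessed over Cycles 0 and 1. AEs were coded by MedDRA and graded by CTCAE v4.03. The TEAE window ran from first dose to 30 (+7) days after the last dose or discontinuation. Relatedness was judged by the investigator. Data were summarized descriptively for all patients who received ≥1 dose.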

[2] = test system: advanced solid malignancies; assay: Phase 1 study: antitumor activity; assay type: in vivo, human (Japanese patients); conditions: for Best overall response: Complete response / Best overall response: Partial response: confirmed; for Best overall response: Stable disease: maintained ≥ 7 weeks from Cycle 1 Day 1; for Median PFS: Kaplan-Meier, data cutoff May 25, 2023
Procedure, shortened: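 Oral twice-daily dosing on Days 1–7 of 28-day cycles, after a single oral dose on C0D1 (4-day Cycle 0). Tumors were imaged by CT or MRI at baseline, then by the same method every 8 weeks (±1 week) until progression, per RECIST 1.1. CR/PR needed confirmation ≥4 weeks later, and SD had to last ≥7 weeks from C1D1. ORR was limited to measurable disease, with Clopper-Pearson 95% CI; PFS by Kaplan–Meier.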

[3] = Phase 1 study: plasma pharmacokinetics, non-compartmental analysis; assay type: in vivo, human (Japanese patients); conditions: for tmax, Median (range) / Cmax / Vd/F / half-life: oral; for tmax, Median (range) / Cmax / Vd/F / half-life / Tmax: plasma; for Cmax / Vd/F / half-life / Tmax: human; for Vd/F: Arithmetic mean (SD); for half-life: t1/2, Arithmetic mean (SD); for Tmax: po, Median (range)
advanced solid tumors = conditions: monotherapy, cited from earlier work
[4] = cited from earlier work
[5] = test system: advanced gastric cancer, metastatic melanoma, non-small-cell lung cancer; conditions: in combination with durvalumab; phase 2 studies; cited from earlier work
[6] = Cohort 1 240 mg BID (n = 6), Any grade
[7] = Cohort 2 160 mg BID (n = 6), Any grade
[8] = Multiple-dose administration, Cohort 1 240 mg BID (n = 6)
[9] = Multiple-dose administration, Cohort 2 160 mg BID (n = 6)
[10] = Single-dose administration, Cohort 1 240 mg (n = 6)
[11] = Single-dose administration, Cohort 2 160 mg (n = 6)
[12] = 160 mg, Single-dose administration, Cohort 2 160 mg (n = 6)
[13] = 240 mg, Single-dose administration, Cohort 1 240 mg (n = 6)

C[C@@H]1COCCN1c1cc(C2([S@](C)(=N)=O)CC2)nc(-c2cc[nH]c3nccc2-3)n1 [ceralasertib]
Any DLT ([1]; Cohort 1 240 mg BID (n = 6)): 1 (16.7)* n (%) | Any SAE ([1]; Cohort 1 240 mg BID (n = 6)): 0 n (%) | Any SAE related to treatment ([1]; Cohort 1 240 mg BID (n = 6)): 0 n (%) | Any SAE related to treatment, Grade ≥ 3 ([1]; Cohort 1 240 mg BID (n = 6)): 0 n (%) | Any SAE, Grade ≥ 3 ([1]; Cohort 1 240 mg BID (n = 6)): 0 n (%) | Any TEAE ([1]; Cohort 1 240 mg BID (n = 6)): 6 (100) n (%) | Any TEAE leading to death ([1]; Cohort 1 240 mg BID (n = 6)): 0 n (%) | Any TEAE leading to discontinuation of ceralasertib ([1]; Cohort 1 240 mg BID (n = 6)): 1 (16.7)* n (%) | Any TEAE leading to discontinuation of ceralasertib, Related to treatment ([1]; Cohort 1 240 mg BID (n = 6)): 1 (16.7)* n (%) | Any TEAE leading to dose interruption of ceralasertib ([1]; Cohort 1 240 mg BID (n = 6)): 0 n (%) | Any TEAE leading to dose interruption of ceralasertib, Related to treatment ([1]; Cohort 1 240 mg BID (n = 6)): 0 n (%) | Any TEAE leading to dose reduction of ceralasertib ([1]; Cohort 1 240 mg BID (n = 6)): 1 (16.7) n (%) | Any TEAE leading to dose reduction of ceralasertib, Related to treatment ([1]; Cohort 1 240 mg BID (n = 6)): 1 (16.7) n (%) | Any TEAE, Grade ≥ 3 ([1]; Cohort 1 240 mg BID (n = 6)): 1 (16.7)* n (%) | Any TRAE ([1]; Cohort 1 240 mg BID (n = 6)): 5 (83.3) n (%) | Any TRAE leading to death ([1]; Cohort 1 240 mg BID (n = 6)): 0 n (%) | Any TRAE, Grade ≥ 3 ([1]; Cohort 1 240 mg BID (n = 6)): 1 (16.7)* n (%) | TEAE: Anemia [1, 6]: 3 n (%) | TEAE: Constipation [1, 6]: 2 n (%) | TEAE: Nausea [1, 6]: 3 n (%) | TEAE: Neutrophil count decreased [1, 6]: 2 n (%) | TEAE: Platelet count decreased [1, 6]: 2 n (%) | Any DLT ([1]; Cohort 2 160 mg BID (n = 6)): 1 (16.7)^† n (%) | Any SAE ([1]; Cohort 2 160 mg BID (n = 6)): 2 (33.3) n (%) | Any SAE related to treatment ([1]; Cohort 2 160 mg BID (n = 6)): 1 (16.7)^† n (%) | Any SAE related to treatment, Grade ≥ 3 ([1]; Cohort 2 160 mg BID (n = 6)): 1 (16.7)^† n (%) | Any SAE, Grade ≥ 3 ([1]; Cohort 2 160 mg BID (n = 6)): 2 (33.3) n (%) | Any TEAE ([1]; Cohort 2 160 mg BID (n = 6)): 6 (100) n (%) | Any TEAE leading to death ([1]; Cohort 2 160 mg BID (n = 6)): 0 n (%) | Any TEAE leading to discontinuation of ceralasertib ([1]; Cohort 2 160 mg BID (n = 6)): 0 n (%) | Any TEAE leading to discontinuation of ceralasertib, Related to treatment ([1]; Cohort 2 160 mg BID (n = 6)): 0 n (%) | Any TEAE leading to dose interruption of ceralasertib ([1]; Cohort 2 160 mg BID (n = 6)): 1 (16.7)^† n (%) | Any TEAE leading to dose interruption of ceralasertib, Related to treatment ([1]; Cohort 2 160 mg BID (n = 6)): 1 (16.7)^† n (%) | Any TEAE leading to dose reduction of ceralasertib ([1]; Cohort 2 160 mg BID (n = 6)): 1 (16.7)^† n (%) | Any TEAE leading to dose reduction of ceralasertib, Related to treatment ([1]; Cohort 2 160 mg BID (n = 6)): 1 (16.7)^† n (%) | Any TEAE, Grade ≥ 3 ([1]; Cohort 2 160 mg BID (n = 6)): 2 (33.3) n (%) | Any TRAE leading to death ([1]; Cohort 2 160 mg BID (n = 6)): 0 n (%) | Any TRAE, Grade ≥ 3 ([1]; Cohort 2 160 mg BID (n = 6)): 1 (16.7)^† n (%) | TEAE: Anemia [1, 7]: 4 n (%) | TEAE: Nausea [1, 7]: 4 n (%) | TEAE: Platelet count decreased [1, 7]: 4 n (%) | TEAE: White blood cell count decreased [1, 7]: 3 n (%) | Patients with grade ≥ 3 treatment-emergent adverse event ([1]; both cohorts, 12 patients treated): 3 patients | Overall tolerability ([1]; monotherapy, both regimens): well tolerated with an acceptable safety profile | Patients with low grade (grade ≤ 2) events only ([1]; of 12 patients enrolled): 9 patients | Best overall response: Not evaluable ([2]; Cohort 1 240 mg BID (n = 6)): 1 (16.7) n (%) | Best overall response: Not evaluable, No post-baseline assessment ([2]; Cohort 1 240 mg BID (n = 6)): 1 (16.7) n (%) | Best overall response: Objective response ([2]; Cohort 1 240 mg BID (n = 6)): 0 n (%) | Best overall response: Progressive disease ([2]; Cohort 1 240 mg BID (n = 6)): 3 n (%) and 3 (50.0) n (%) | Best overall response: Complete response ([2]; Cohort 1 240 mg BID (n = 6)): 0 n (%) | Best overall response: Partial response ([2]; Cohort 1 240 mg BID (n = 6)): 0 n (%) | Best overall response: Stable disease ([2]; Cohort 1 240 mg BID (n = 6)): 2 n (%) and 2 (33.3) n (%) | Median PFS ([2]; Cohort 1 240 mg BID): 2.1 months | Best overall response: Not evaluable ([2]; Cohort 2 160 mg BID (n = 6)): 0 n (%) | Best overall response: Not evaluable, No post-baseline assessment ([2]; Cohort 2 160 mg BID (n = 6)): 0 n (%) | Best overall response: Objective response ([2]; Cohort 2 160 mg BID (n = 6)): 0 n (%) | Best overall response: Progressive disease ([2]; Cohort 2 160 mg BID (n = 6)): 2 n (%) and 2 (33.3) n (%) | Best overall response: Complete response ([2]; Cohort 2 160 mg BID (n = 6)): 0 n (%) | Best overall response: Partial response ([2]; Cohort 2 160 mg BID (n = 6)): 0 n (%) | Best overall response: Stable disease ([2]; Cohort 2 160 mg BID (n = 6)): 4 n (%) and 4 (66.7) n (%) | Median PFS ([2]; Cohort 2 160 mg BID): 3.3 months | Patients with best objective response of stable disease ([2]; both cohorts in total, 12 patients): 6 patients | AUCss, Geometric mean (CV%) [3, 8]: 94,970 (20.38) ng x h/mL | AUCss,last, Geometric mean (CV%) [3, 8]: 92,140 (20.55) ng x h/mL | CLss/F, Arithmetic mean (SD) [3, 8]: 2.568 (0.4725) L/h | Css,max, Geometric mean (CV%) [3, 8]: 11,970 (16.26) ng/mL | tss,max, Median (range) ([3]; Multiple-dose administration, Cohort 1 240 mg BID (n = 6), Cycle 1 Day 7): 1.97 (0.95–2.83) h | AUCss, Geometric mean (CV%) [3, 9]: 57,400 (17.41) ng x h/mL | AUCss,last, Geometric mean (CV%) [3, 9]: 56,020 (17.05) ng x h/mL | CLss/F, Arithmetic mean (SD) [3, 9]: 2.822 (0.4864) L/h | Css,max, Geometric mean (CV%) [3, 9]: 8132 (16.01) ng/mL | tss,max, Median (range) ([3]; Multiple-dose administration, Cohort 2 160 mg BID (n = 6), Cycle 1 Day 8): 1.87 (0.52–2.92) h | AUC(0–12), Geometric mean (CV%) [3, 10]: 54,260 (12.8) ng x h/mL | AUCinf, Geometric mean (CV%) [3, 10]: 102,800 (20.67) ng x h/mL | AUClast, Geometric mean (CV%) [3, 10]: 100,700 (19.14) ng x h/mL | CL/F, Arithmetic mean (SD) [3, 10]: 2.4 L/h and 2.375 (0.4926) L/h | Vz/F, Arithmetic mean (SD) [3, 10]: 40.47 (7.307) L | t1/2, Arithmetic mean (SD) [3, 10]: 12.24 (3.472) h | tmax, Median (range) [3, 10]: 2.04 (1.98–3.97) h | AUC(0–12), Geometric mean (CV%) [3, 11]: 39,160 (16.33) ng x h/mL | AUCinf, Geometric mean (CV%) [3, 11]: 71,440 (29.19) ng x h/mL | AUClast, Geometric mean (CV%) [3, 11]: 69,120 (25.54) ng x h/mL | CL/F, Arithmetic mean (SD) [3, 11]: 2.3 L/h and 2.318 (0.6707) L/h | Vz/F, Arithmetic mean (SD) [3, 11]: 43.03 (8.284) L | tmax, Median (range) [3, 11]: 1.92 (0.85–2.13) h | Cmax ([3]; 160 mg): 6550 ng/mL | Vd/F ([3]; 160 mg, Vss/F, Multiple-dose administration, Cohort 2 160 mg BID (n = 6)): 35.3 L | half-life [3, 12]: 13.9 h | Cmax ([3]; 240 mg): 7670 ng/mL | Vd/F ([3]; 240 mg, Vss/F, Multiple-dose administration, Cohort 1 240 mg BID (n = 6)): 33.8 L | Vd/F ([3]; 240 mg, Vz/F, Single-dose administration, Cohort 1 240 mg (n = 6)): 40.5 L | half-life [3, 13]: 12.2 h | Tmax [3, 12]: 1.9 h | Tmax [3, 13]: 2 h | Accumulation of ceralasertib in plasma ([3]; multiple administrations at 160 mg or 240 mg): up to 1.8 fold | Arithmetic mean TCP ([3]; range across both cohorts, multiple dosing): 0.82–0.94 | Dose proportionality of exposure ([3]; single and multiple dosing, 160 mg and 240 mg): A trend suggesting a dose-proportional increase in exposure | Disease control (evaluable patients) (advanced solid tumors; 39 of 66 evaluable patients): 59% | Confirmed partial response (advanced solid tumors; 66 evaluable patients): 5 n | Stable disease or unconfirmed PR (advanced solid tumors; 66 evaluable patients): 34 n | Median tmax ([4]; Caucasian patients, PATRIOT study): 0.5 to 4 h | Mean t1/2 after single dosing ([4]; PATRIOT studies, at higher doses): 11.2 to 12.8 h | Objective response rates (ORR) [5]: 14 to 31%
